Assay results as given in ChEMBL document CHEMBL5058577, “EUbOPEN Chemogenomics Library 2 (Multiplex)” (2022).
Non-standard residues stand in square brackets, D forms with d. Residues, ends and D or L forms follow the SMILES beside them.

Tested on: U2OS
Experiment: Multiplex assay against U2OS
Type: toxicity, cell-based
Conditions: human
Procedure, shortened: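 Cells were classed with CellPathfinder machine-learning gating, first as Hoechst high-intensity objects or normal cells, then (normal cells) as healthy, pyknosed or fragmented nuclei, and finally (pyknosed cells) as mitotic or apoptotic. Staining of live cells at seeding used Hoechst33342, BioTracker Green Microtubule Cytoskeleton Dye, MitoTracker Red and Annexin V Alexa Fluor 680, with imaging on a CQ1 microscope at 37°C and 5% CO2 after compound addition. Tubulin, mitochondrial-mass and membrane-permeability phenotypes are per cents of healthy-nucleus cells.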

[1] = 12 h, 1 µM, compound concentration 1 uM, replicate 1
[2] = 12 h, 1 µM, compound concentration 1 uM, replicate 2
[3] = 12 h, 10 µM, compound concentration 10 uM, replicate 1
[4] = 12 h, 10 µM, compound concentration 10 uM, replicate 2
[5] = 24 h, 1 µM, compound concentration 1 uM, replicate 1
[6] = 24 h, 1 µM, compound concentration 1 uM, replicate 2
[7] = 24 h, 10 µM, compound concentration 10 uM, replicate 1
[8] = 24 h, 10 µM, compound concentration 10 uM, replicate 2
[9] = 48 h, 1 µM, compound concentration 1 uM, replicate 1
[10] = 48 h, 1 µM, compound concentration 1 uM, replicate 2
[11] = 48 h, 10 µM, compound concentration 10 uM, replicate 1
[12] = 48 h, 10 µM, compound concentration 10 uM, replicate 2

## CCC(=O)OCC(=O)[C@@]1(OC(=O)CC)[C@@H](C)C[C@H]2[C@@H]3CCC4=CC(=O)C=C[C@]4(C)[C@@]3(Cl)[C@@H](O)C[C@@]21C [BECLOMETHASONE DIPROPIONATE]
[1]
  Population Apoptotic (%): 84%
  Population Fragmented Nuclei (%): 23%
  Population Healthy Nuclei (%): 64%
  Population Hoechst High Intensity Objects (%): 1%
  Population Membrane Permeable-Phenotype (%): 11%
  Population Mitochondria Different-Phenotype (%): 4%
  Population Mitotic Cells (%): 15%
  Population Normal (%): 98%
  Population Pyknosed Nuclei (%): 12%
  Population Tubulin-Different-Phenotype (%): 6%
  Total Cell Count: 160
[2]
  Population Apoptotic (%): 71%
  Population Fragmented Nuclei (%): 18%
  Population Healthy Nuclei (%): 75%
  Population Hoechst High Intensity Objects (%): 0%
  Population Membrane Permeable-Phenotype (%): 13%
  Population Mitochondria Different-Phenotype (%): 8%
  Population Mitotic Cells (%): 28%
  Population Normal (%): 99%
  Population Pyknosed Nuclei (%): 6%
  Population Tubulin-Different-Phenotype (%): 4%
  Total Cell Count: 111
[3]
  Population Apoptotic (%): 65%
  Population Fragmented Nuclei (%): 42%
  Population Healthy Nuclei (%): 40%
  Population Hoechst High Intensity Objects (%): 4%
  Population Membrane Permeable-Phenotype (%): 67%
  Population Mitochondria Different-Phenotype (%): 73%
  Population Mitotic Cells (%): 34%
  Population Normal (%): 95%
  Population Pyknosed Nuclei (%): 17%
  Population Tubulin-Different-Phenotype (%): 80%
  Total Cell Count: 176
[4]
  Population Apoptotic (%): 68%
  Population Fragmented Nuclei (%): 12%
  Population Healthy Nuclei (%): 69%
  Population Membrane Permeable-Phenotype (%): 48%
  Population Mitochondria Different-Phenotype (%): 97%
  Population Mitotic Cells (%): 31%
  Population Pyknosed Nuclei (%): 18%
  Population Tubulin-Different-Phenotype (%): 97%
  Total Cell Count: 109
[5]
  Population Apoptotic (%): 78%
  Population Fragmented Nuclei (%): 21%
  Population Healthy Nuclei (%): 67%
  Population Hoechst High Intensity Objects (%): 2%
  Population Membrane Permeable-Phenotype (%): 2%
  Population Mitochondria Different-Phenotype (%): 4%
  Population Mitotic Cells (%): 21%
  Population Normal (%): 97%
  Population Pyknosed Nuclei (%): 10%
  Population Tubulin-Different-Phenotype (%): 1%
  Total Cell Count: 217
[6]
  Population Apoptotic (%): 87%
  Population Fragmented Nuclei (%): 15%
  Population Healthy Nuclei (%): 71%
  Population Hoechst High Intensity Objects (%): 0%
  Population Membrane Permeable-Phenotype (%): 6%
  Population Mitochondria Different-Phenotype (%): 5%
  Population Mitotic Cells (%): 12%
  Population Normal (%): 99%
  Population Pyknosed Nuclei (%): 13%
  Population Tubulin-Different-Phenotype (%): 3%
  Total Cell Count: 123
[7]
  Population Apoptotic (%): 74%
  Population Fragmented Nuclei (%): 35%
  Population Healthy Nuclei (%): 45%
  Population Hoechst High Intensity Objects (%): 3%
  Population Membrane Permeable-Phenotype (%): 40%
  Population Mitochondria Different-Phenotype (%): 72%
  Population Mitotic Cells (%): 25%
  Population Normal (%): 96%
  Population Pyknosed Nuclei (%): 18%
  Population Tubulin-Different-Phenotype (%): 66%
  Total Cell Count: 174
[8]
  Population Apoptotic (%): 64%
  Population Fragmented Nuclei (%): 12%
  Population Healthy Nuclei (%): 69%
  Population Hoechst High Intensity Objects (%): 9%
  Population Membrane Permeable-Phenotype (%): 43%
  Population Mitochondria Different-Phenotype (%): 86%
  Population Mitotic Cells (%): 35%
  Population Normal (%): 90%
  Population Pyknosed Nuclei (%): 17%
  Population Tubulin-Different-Phenotype (%): 76%
  Total Cell Count: 106
[9]
  Population Apoptotic (%): 91%
  Population Fragmented Nuclei (%): 22%
  Population Healthy Nuclei (%): 68%
  Population Hoechst High Intensity Objects (%): 2%
  Population Membrane Permeable-Phenotype (%): 5%
  Population Mitochondria Different-Phenotype (%): 2%
  Population Mitotic Cells (%): 8%
  Population Normal (%): 97%
  Population Pyknosed Nuclei (%): 9%
  Population Tubulin-Different-Phenotype (%): 2%
  Total Cell Count: 268
[10]
  Population Apoptotic (%): 85%
  Population Fragmented Nuclei (%): 10%
  Population Healthy Nuclei (%): 75%
  Population Membrane Permeable-Phenotype (%): 8%
  Population Mitochondria Different-Phenotype (%): 5%
  Population Mitotic Cells (%): 14%
  Population Pyknosed Nuclei (%): 14%
  Population Tubulin-Different-Phenotype (%): 3%
  Total Cell Count: 152
[11]
  Population Apoptotic (%): 80%
  Population Fragmented Nuclei (%): 36%
  Population Healthy Nuclei (%): 47%
  Population Hoechst High Intensity Objects (%): 4%
  Population Membrane Permeable-Phenotype (%): 20%
  Population Mitochondria Different-Phenotype (%): 26%
  Population Mitotic Cells (%): 20%
  Population Normal (%): 95%
  Population Pyknosed Nuclei (%): 15%
  Population Tubulin-Different-Phenotype (%): 14%
  Total Cell Count: 199
[12]
  Population Apoptotic (%): 70%
  Population Fragmented Nuclei (%): 21%
  Population Healthy Nuclei (%): 65%
  Population Hoechst High Intensity Objects (%): 6%
  Population Membrane Permeable-Phenotype (%): 16%
  Population Mitochondria Different-Phenotype (%): 36%
  Population Mitotic Cells (%): 29%
  Population Normal (%): 93%
  Population Pyknosed Nuclei (%): 13%
  Population Tubulin-Different-Phenotype (%): 10%
  Total Cell Count: 131

## CC(C)C[C@@H]1NC(=O)[C@@H](C(C)C)NC(=O)[C@@H]2CCCN2C(=O)[C@@H](CC(=O)O)NC(=O)[C@@H](Cc2c[nH]c3ccccc23)NC1=O [BQ-123] (cyclo(L[dW][dD]P[dV]))
[1]
  Population Apoptotic (%): 77%
  Population Fragmented Nuclei (%): 20%
  Population Healthy Nuclei (%): 69%
  Population Hoechst High Intensity Objects (%): 0%
  Population Membrane Permeable-Phenotype (%): 1%
  Population Mitochondria Different-Phenotype (%): 1%
  Population Mitotic Cells (%): 22%
  Population Normal (%): 99%
  Population Pyknosed Nuclei (%): 9%
  Population Tubulin-Different-Phenotype (%): 0%
  Total Cell Count: 228
[2]
  Population Apoptotic (%): 83%
  Population Fragmented Nuclei (%): 19%
  Population Healthy Nuclei (%): 75%
  Population Hoechst High Intensity Objects (%): 2%
  Population Membrane Permeable-Phenotype (%): 2%
  Population Mitochondria Different-Phenotype (%): 0%
  Population Mitotic Cells (%): 16%
  Population Normal (%): 97%
  Population Pyknosed Nuclei (%): 5%
  Population Tubulin-Different-Phenotype (%): 8%
  Total Cell Count: 118
[3]
  Population Apoptotic (%): 78%
  Population Fragmented Nuclei (%): 29%
  Population Healthy Nuclei (%): 65%
  Population Hoechst High Intensity Objects (%): 2%
  Population Membrane Permeable-Phenotype (%): 8%
  Population Mitochondria Different-Phenotype (%): 1%
  Population Mitotic Cells (%): 21%
  Population Normal (%): 97%
  Population Pyknosed Nuclei (%): 4%
  Population Tubulin-Different-Phenotype (%): 3%
  Total Cell Count: 294
[4]
  Population Apoptotic (%): 75%
  Population Fragmented Nuclei (%): 25%
  Population Healthy Nuclei (%): 70%
  Population Membrane Permeable-Phenotype (%): 7%
  Population Mitochondria Different-Phenotype (%): 4%
  Population Mitotic Cells (%): 25%
  Population Tubulin-Different-Phenotype (%): 2%
  Total Cell Count: 99
[5]
  Population Apoptotic (%): 69%
  Population Fragmented Nuclei (%): 16%
  Population Healthy Nuclei (%): 75%
  Population Hoechst High Intensity Objects (%): 0%
  Population Membrane Permeable-Phenotype (%): 2%
  Population Mitochondria Different-Phenotype (%): 1%
  Population Mitotic Cells (%): 30%
  Population Normal (%): 99%
  Population Pyknosed Nuclei (%): 8%
  Population Tubulin-Different-Phenotype (%): 1%
  Total Cell Count: 279
[6]
  Population Apoptotic (%): 85%
  Population Fragmented Nuclei (%): 11%
  Population Healthy Nuclei (%): 77%
  Population Membrane Permeable-Phenotype (%): 6%
  Population Mitochondria Different-Phenotype (%): 0%
  Population Mitotic Cells (%): 14%
  Population Pyknosed Nuclei (%): 10%
  Population Tubulin-Different-Phenotype (%): 3%
  Total Cell Count: 137
[7]
  Population Apoptotic (%): 92%
  Population Fragmented Nuclei (%): 24%
  Population Healthy Nuclei (%): 67%
  Population Hoechst High Intensity Objects (%): 2%
  Population Membrane Permeable-Phenotype (%): 8%
  Population Mitochondria Different-Phenotype (%): 2%
  Population Mitotic Cells (%): 8%
  Population Normal (%): 97%
  Population Pyknosed Nuclei (%): 7%
  Population Tubulin-Different-Phenotype (%): 4%
  Total Cell Count: 338
[8]
  Population Apoptotic (%): 100%
  Population Healthy Nuclei (%): 74%
  Population Hoechst High Intensity Objects (%): 0%
  Population Membrane Permeable-Phenotype (%): 6%
  Population Mitochondria Different-Phenotype (%): 8%
  Population Mitotic Cells (%): 0%
  Population Normal (%): 99%
  Population Pyknosed Nuclei (%): 1%
  Total Cell Count: 113
[9]
  Population Apoptotic (%): 77%
  Population Fragmented Nuclei (%): 14%
  Population Healthy Nuclei (%): 79%
  Population Hoechst High Intensity Objects (%): 1%
  Population Membrane Permeable-Phenotype (%): 3%
  Population Mitochondria Different-Phenotype (%): 1%
  Population Mitotic Cells (%): 22%
  Population Normal (%): 98%
  Population Pyknosed Nuclei (%): 5%
  Population Tubulin-Different-Phenotype (%): 3%
  Total Cell Count: 407
[10]
  Population Apoptotic (%): 100%
  Population Fragmented Nuclei (%): 18%
  Population Healthy Nuclei (%): 70%
  Population Mitochondria Different-Phenotype (%): 3%
  Population Mitotic Cells (%): 0%
  Population Pyknosed Nuclei (%): 10%
  Population Tubulin-Different-Phenotype (%): 2%
  Total Cell Count: 226
[11]
  Population Apoptotic (%): 94%
  Population Fragmented Nuclei (%): 19%
  Population Healthy Nuclei (%): 70%
  Population Hoechst High Intensity Objects (%): 1%
  Population Membrane Permeable-Phenotype (%): 5%
  Population Mitochondria Different-Phenotype (%): 2%
  Population Mitotic Cells (%): 5%
  Population Normal (%): 98%
  Population Pyknosed Nuclei (%): 9%
  Population Tubulin-Different-Phenotype (%): 3%
  Total Cell Count: 435
[12]
  Population Apoptotic (%): 81%
  Population Fragmented Nuclei (%): 20%
  Population Healthy Nuclei (%): 66%
  Population Mitochondria Different-Phenotype (%): 6%
  Population Mitotic Cells (%): 18%
  Population Pyknosed Nuclei (%): 12%
  Population Tubulin-Different-Phenotype (%): 2%
  Total Cell Count: 131
